Reference: ChEMBL document CHEMBL3286372, “Design, synthesis and structure-activity relationship of novel semi-synthetic flavonoids as antiproliferative agents” (2014)

Experiments:
[1] = Growth inhibition of human RXF393 cells at 10 uM after 48 hrs by sulforhodamine B assay relative to control; format: functional; conditions: RXF 393, 48 h, read-out: GI
Procedure, shortened: (§1)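 NCI-60 primary screen at a single 10 µM dose. Continuous 48 h exposure, with growth or viability estimated by sulforhodamine B protein staining. Reported as percent growth inhibition of treated cells relative to untreated growth.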

[2] = test system: SF-268; test: Growth inhibition of human SF268 cells at 10 uM after 48 hrs by sulforhodamine B assay relative to control; format: functional; conditions: SF-268, 48 h, read-out: GI; procedure, shortened: as §1
[3] = Growth inhibition of human HOP92 cells at 10 uM after 48 hrs by sulforhodamine B assay relative to control; format: functional; conditions: HOP-92, 48 h, read-out: GI
Procedure, shortened: (§2)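 NCI-60 primary screen at a single dose of 10 µM with 48 h continuous exposure. Growth or viability read by sulforhodamine B protein staining and expressed as percent growth inhibition versus untreated cells.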

[4] = test system: Ehrlich; test: Antitumor activity against mouse EAC cells allografted in BALB mouse assessed as tumor growth inhibition at 6 mg/kg, ip for 5 days relative to control; format: functional; conditions: 120 h, route intraperitoneal, read-out: TGI
Procedure, shortened: (§3)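 Female BALB mice; Ehrlich ascites carcinoma cells, 2×10^5 cells/mouse in 0.2 ml saline, injected s.c. into the left hind leg and grown 2 wk. Daily i.p. saline (control), 3 or 6 mg/kg for 5 days. Caliper size V = 0.4×a(b)^2, taken just before the first dose and 24 h after the last. Mean ± SEM, n = 6; ANOVA with Tukey-Kramer.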

[5] = test system: Mus musculus; test: Decrease in cyclin D1 level in tumor of BALB mouse allografted with mouse EAC cells at 6 mg/kg, ip for 5 days competitive ELISA relative to control; format: functional, Ehrlich; parameters: scale not given: the % may be the effect or the level left; conditions: route intraperitoneal
Procedure, shortened: (§4)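 Mice bearing s.c. Ehrlich tumours (2×10^5 EAC cells, grown 2 wk) were given daily i.p. saline, 3 or 6 mg/kg for 5 days. Tumours were excised, washed in cold saline and blotted, and a 10% homogenate was made in phosphate buffered saline. Cyclin D1 was measured by competitive ELISA with samples in duplicate. Mean ± SEM, n = 6.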

[6] = Growth inhibition of human UACC257 cells at 10 uM after 48 hrs by sulforhodamine B assay relative to control; format: functional; conditions: UACC-257, 48 h, read-out: GI
Procedure, shortened: (§5)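 NCI-60 primary single-dose screen at 10 µM with continuous 48 h exposure. Cell viability/growth read by sulforhodamine B protein staining. Reported as percent growth inhibition relative to untreated cells.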

[7] = test system: Mus musculus; test: Decrease in cyclin D1 level in tumor of BALB mouse allografted with mouse EAC cells at 3 mg/kg, ip for 5 days competitive ELISA relative to control; format: functional, Ehrlich; parameters: scale not given: the % may be the effect or the level left; conditions: route intraperitoneal; procedure, shortened: as §4
[8] = test system: U-251; test: Growth inhibition of human U251 cells at 10 uM after 48 hrs by sulforhodamine B assay relative to control; format: functional; conditions: U-251, 48 h, read-out: GI; procedure, shortened: as §5
[9] = test system: IGROV-1; test: Growth inhibition of human IGROV1 cells at 10 uM after 48 hrs by sulforhodamine B assay relative to control; format: functional; conditions: IGROV-1, 48 h, read-out: GI; procedure, shortened: as §2
[10] = test system: NCI-H522; test: Growth inhibition of human NCI-H522 cells at 10 uM after 48 hrs by sulforhodamine B assay relative to control; format: functional; conditions: NCI-H522, 48 h, read-out: GI; procedure, shortened: as §1
[11] = test system: K562; test: Growth inhibition of human K562 cells at 10 uM after 48 hrs by sulforhodamine B assay relative to control; format: functional; conditions: K562, 48 h, read-out: GI; procedure, shortened: as §2
[12] = test system: Ehrlich; test: Antitumor activity against mouse EAC cells allografted in BALB mouse assessed as tumor growth inhibition at 3 mg/kg, ip for 5 days relative to control; format: functional; conditions: 120 h, route intraperitoneal, read-out: TGI; procedure, shortened: as §3
[13] = test system: Mus musculus; test: Increase in GSK-3beta level in tumor of BALB mouse allografted with mouse EAC cells at 3 mg/kg, ip for 5 days by competitive ELISA relative to control; format: functional, Ehrlich; conditions: route intraperitoneal
Procedure, shortened: (§6)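 Female BALB mice bearing subcutaneous EAC tumours (2×10^5 cells in left hind leg, grown 2 wk). Dosed i.p. daily for 5 days; controls received saline. Excised tumours washed in cold saline and homogenised at 10% in PBS. GSK-3β measured by competitive ELISA, samples in duplicate. Change versus untreated controls, mean ± SEM, n = 6.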

[14] = test system: Mus musculus; test: Increase in GSK-3beta level in tumor of BALB mouse allografted with mouse EAC cells at 6 mg/kg, ip for 5 days by competitive ELISA relative to control; format: functional, Ehrlich; conditions: route intraperitoneal; procedure, shortened: as §6

Question: For `C=CCc1c2c(c(OC)c3ccoc13)C(=O)/C(=C/c1ccccc1OC)O2`, which inhibition of growth at 10 µM [1] is on record?
Answer: 75%

Question: Which inhibition of growth at 10 µM [2] does the source give for `COc1c2occc2c(OC)c2c(=O)c(CN3CCOCC3)c(/C=C/c3ccc(Cl)cc3)oc12` here?
Answer: 67%

Question: And the inhibition of growth at 10 µM [3]?
Answer: 95%

Question: Which inhibition in vivo at 6 mg/kg [4] does the source give for `COc1c2occc2c(OC)c2c(=O)c(CN3CCOCC3)c(/C=C/c3ccc(N(C)C)cc3)oc12` here?
Answer: 57.1%

Question: And the Activity [5]?
Answer: 59.1%

Question: What about the inhibition of growth at 10 µM [6] of the same compound?
Answer: 76%

Question: And the Activity [7]?
Answer: 40.6%

Question: What about the inhibition of growth at 10 µM [8] of the same compound?
Answer: 69%

Question: And the inhibition of growth at 10 µM [9]?
Answer: 78%

Question: What about the inhibition of growth at 10 µM [10] of the same compound?
Answer: 84%

Question: And the inhibition of growth at 10 µM [11]?
Answer: 84%

Question: What about the inhibition in vivo at 3 mg/kg [12] of the same compound?
Answer: 62.1%

Question: What about the Activity [13] of the same compound?
Answer: 101.5%

Question: What about the Activity [14] of the same compound?
Answer: 197.2%
